Data as given in PMC7810645 (Targeted Oncology, 2020).
Like-named read-outs stand apart in the source and are kept apart here.

Legend:
patients [1] = details: cited from earlier work
[2] = tested on: patients with recurrent, platinum-sensitive ovarian cancer; details: niraparib 300 mg daily + bevacizumab 15 mg/kg d1 q21d vs niraparib 300 mg daily alone; cited from earlier work
patients [3] = details: rucaparib 600 mg BID single agent, ARIEL3; cited from earlier work
[4] = Rucaparib plasma pharmacokinetics in patients; type: in vivo, human; details: for AUC(0-t) / Tmax / Cmax: human, plasma, oral; for Tmax: mean (±SD)
Method in brief: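 Oral dosing was 400, 500 or 600 mg BID. Cycle 1 blood was drawn on day −7 (first dose, before bevacizumab), day 1 (bevacizumab infusion) and day 21, at 1, 2, 3, 4, 6, 8 and 24 h post-dose. Plasma was assayed by validated HPLC-MS. Day −7 yielded Cmax, Tmax and AUC0–8h, and days 1/21 gave steady-state Cmax, Cmin and AUC, all by noncompartmental analysis. Summaries were mean, SD, CV, median and geometric mean.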

[5] = tested on: patients with high-grade epithelial ovarian, fallopian tube, or primary peritoneal cancer; type: in vivo, human
Method in brief: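 Patients had newly diagnosed stage IIIB–IV disease, ECOG 0–1 and no prior anticancer therapy. All received six cycles of carboplatin AUC 5 plus paclitaxel 175 mg/m2 and bevacizumab, each d1 q21d. Oral maintenance drug began within 9 weeks, continuous BID in 28-day cycles, first dose 7 days before bevacizumab. Three-patient cohorts (Fibonacci triplets). DLTs were assessed over the first two cycles, with AEs graded by CTCAE v4.03.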

PARP1 = details: read-out: IC50, enzymatic activity of PARP1; cited from earlier work
PARP2 = details: read-out: IC50, enzymatic activity of PARP2; cited from earlier work
[6] = tested on: PARP enzymes at sites of DNA damage; details: cited from earlier work
[7] = steady state, day 1 (bevacizumab infusion), 400 mg BID, n 3
[8] = steady state, day 1 (bevacizumab infusion), 500 mg BID, n 3
[9] = steady state, day 1 (bevacizumab infusion), 600 mg BID, n 3
[10] = steady state, day 21, with bevacizumab, 400 mg BID, n 2
[11] = steady state, day 21, with bevacizumab, 500 mg BID, n 3
[12] = steady state, day 21, with bevacizumab, 600 mg BID, n 2
[13] = rucaparib 400 mg BID (n = 3) + bevacizumab
[14] = rucaparib 500 mg BID (n = 3) + bevacizumab
[15] = rucaparib 600 mg BID (n = 3) + bevacizumab

NC(=O)c1cccc2cn(-c3ccc([C@@H]4CCCNC4)cc3)nc12 [niraparib]
incidence of thrombocytopenia and hypertension (patients [1]; vs olaparib or rucaparib): higher incidence
PFS adjusted hazard ratio [2]: 0.35

CNCc1ccc(-c2[nH]c3cc(F)cc4c3c2CCNC4=O)cc1 [rucaparib]
incidence of increased alanine/aspartate aminotransferase levels (patients [1]; vs olaparib or niraparib): higher incidence
patients with dose reduction due to a TEAE (patients [3]): 55%
patients with grade 3 or higher TEAEs (patients [3]): 56%
patients with grade 3 or higher anemia (patients [3]): 19%
range of trough concentrations ([4]; 400 mg BID): 1.5 to 1.6 µg/mL
range of trough concentrations ([4]; 500 mg BID): 1.8 to 2.0 µg/mL
range of trough concentrations ([4]; 600 mg BID): 1.6 to 2.1 µg/mL
dose proportionality of plasma exposure ([4]; 400-600 mg BID): approximately dose proportional
Cmax and AUC at steady state (days 1 and 21) relative to day −7 ([4]; all dose levels): two to three times higher
Cmin, mean (±SD) ([4]; first administration, day −7, 400 mg BID, n 3): 200 ± 100 ng/mL
Cmin, mean (±SD) ([4]; first administration, day −7, 500 mg BID, n 3): 400 ± 100 ng/mL
Cmin, mean (±SD) ([4]; first administration, day −7, 600 mg BID, n 3): 300 ± 200 ng/mL
AUC(0-t) ([4]; 400 mg): 3400 ± 800 ng·h/mL
Tmax ([4]; 400 mg, first administration, day −7, 400 mg BID, n 3): 3.4 ± 0.7 h
AUC(0-t) ([4]; 500 mg): 4700 ± 1900 ng·h/mL
Cmax ([4]; 500 mg): 900 ± 600 ng/mL
Tmax ([4]; 500 mg, steady state, day 21, with bevacizumab, 500 mg BID, n 3): 2 ± 1 h
AUC(0-t) ([4]; 600 mg): 4900 ± 1600 ng·h/mL
Cmax ([4]; 600 mg): 1000 ± 200 ng/mL
Tmax ([4]; 600 mg, first administration, day −7, 600 mg BID, n 3): 3.4 ± 1.2 h
Tmax [4, 7]: 4.6 ± 2.9 h
Tmax [4, 8]: 1.7 ± 1.2 h
Tmax [4, 9]: 3 ± 1 h
CmaxSS, mean (±SD) [4, 7]: 2400 ± 200 ng/mL
CminSS, mean (±SD) [4, 7]: 1400 ± 300 ng/mL
Ctrough, mean (±SD) [4, 7]: 1600 ± 100 ng/mL
CmaxSS, mean (±SD) [4, 8]: 2600 ± 500 ng/mL
CminSS, mean (±SD) [4, 8]: 1600 ± 700 ng/mL
Ctrough, mean (±SD) [4, 8]: 1800 ± 700 ng/mL
CmaxSS, mean (±SD) [4, 9]: 2600 ± 500 ng/mL
CminSS, mean (±SD) [4, 9]: 1400 ± 300 ng/mL
Ctrough, mean (±SD) [4, 9]: 1600 ± 100 ng/mL
CmaxSS, mean (±SD) [4, 10]: 2600 ± 900 ng/mL
CminSS, mean (±SD) [4, 10]: 1300 ± 400 ng/mL
Ctrough, mean (±SD) [4, 10]: 1500 ± 300 ng/mL
CmaxSS, mean (±SD) [4, 11]: 2300 ± 400 ng/mL
CminSS, mean (±SD) [4, 11]: 1500 ± 500 ng/mL
Ctrough, mean (±SD) [4, 11]: 2000 ± 600 ng/mL
CmaxSS, mean (±SD) [4, 12]: 2500 ± 1300 ng/mL
CminSS, mean (±SD) [4, 12]: 1600 ± 1200 ng/mL
Ctrough, mean (±SD) [4, 12]: 2100 ± 300 ng/mL
maximum tolerated dose (MTD) ([5]; BID, combined with bevacizumab 15 mg/kg d1 q21d): 500 mg
safety concerns from the combination of rucaparib and bevacizumab ([5]; all dose cohorts): no new safety concerns
Anemia, grade 1: number of patients with an event [5, 13]: 1
Arthralgia, grade 1: number of patients with an event [5, 13]: 2 (2)
Arthralgia, grade 1: number of total events [5, 13]: 2 (2)
Cutaneous erythema, grade 1: number of patients with an event [5, 13]: 1
Fatigue, grade 1: number of patients with an event [5, 13]: 1
Feet paresthesia, grade 1: number of patients with an event [5, 13]: 1
Genital herpes, grade 1: number of patients with an event [5, 13]: 1
Genital herpes, grade 2: number of patients with an event [5, 13]: 1
Headache, grade 1: number of patients with an event [5, 13]: 1
Mucosal dryness, grade 1: number of patients with an event [5, 13]: 1
Nausea, grade 1: number of patients with an event [5, 13]: 1
Neuropathy, grade 1: number of patients with an event [5, 13]: 1
Transaminases increase, grade 1: number of patients with an event [5, 13]: 1
dose-limiting toxicities (DLTs) ([5]; rucaparib 400 mg BID + bevacizumab 15 mg/kg d1 q21d): No DLTs
Abdominal pain, grade 1: number of patients with an event [5, 14]: 1
Arthralgia, grade 1: number of patients with an event [5, 14]: 1
Bleeding gums, grade 1: number of patients with an event [5, 14]: 1
Diarrhea, grade 1: number of patients with an event [5, 14]: 1
Diarrhea, grade 1: number of total events [5, 14]: 3
Dysgeusia, grade 1: number of patients with an event [5, 14]: 1
Dysgeusia, grade 2: number of patients with an event [5, 14]: 1
Fatigue, grade 1: number of patients with an event [5, 14]: 1
Flushes, grade 1: number of patients with an event [5, 14]: 1
High cholesterol, grade 1: number of patients with an event [5, 14]: 1
High cholesterol, grade 2: number of patients with an event [5, 14]: 1
Hypertension, grade 2: number of patients with an event [5, 14]: 3 (3)
Hypertension, grade 2: number of total events [5, 14]: 3 (3)
Insomnia, grade 2: number of patients with an event [5, 14]: 1
Nausea, grade 1: number of patients with an event [5, 14]: 2 (2)
Nausea, grade 1: number of total events [5, 14]: 2 (2)
Transaminases increase, grade 1: number of patients with an event [5, 14]: 1
Vomiting, grade 1: number of patients with an event [5, 14]: 1
dose-limiting toxicities (DLTs) ([5]; rucaparib 500 mg BID + bevacizumab 15 mg/kg d1 q21d): No DLTs
ALT increase, grade 2: number of patients with an event [5, 15]: 1
ALT increase, grade 3: number of patients with an event [5, 15]: 1
AST increase, grade 2: number of patients with an event [5, 15]: 1
AST increase, grade 3: number of patients with an event [5, 15]: 1
Abdominal pain, grade 1: number of patients with an event [5, 15]: 1
Arthralgia, grade 1: number of patients with an event [5, 15]: 1
Arthralgia, grade 2: number of patients with an event [5, 15]: 1
Constipation, grade 2: number of patients with an event [5, 15]: 1
Depression, grade 1: number of patients with an event [5, 15]: 1
Depression, grade 1: number of total events [5, 15]: 2
Depression, grade 2: number of patients with an event [5, 15]: 1
Depression, grade 3: number of patients with an event [5, 15]: 1
Diarrhea, grade 1: number of patients with an event [5, 15]: 1
Dysgeusia, grade 1: number of patients with an event [5, 15]: 1
Epigastralgia, grade 1: number of patients with an event [5, 15]: 1
Fatigue, grade 1: number of patients with an event [5, 15]: 1
Fever, grade 2: number of patients with an event [5, 15]: 1
Hallucination, grade 3: number of patients with an event [5, 15]: 1
Headache, grade 1: number of patients with an event [5, 15]: 1
Lack of appetite, grade 1: number of patients with an event [5, 15]: 1
Limb pain, grade 1: number of patients with an event [5, 15]: 1
Mucositis, grade 1: number of patients with an event [5, 15]: 1
Nausea, grade 1: number of patients with an event [5, 15]: 3
Nausea, grade 1: number of total events [5, 15]: 4
Nausea, grade 2: number of patients with an event [5, 15]: 1
Nausea, grade 2: number of total events [5, 15]: 3
Neutrophils decreased, grade 2: number of patients with an event [5, 15]: 1
Skin bruises, grade 1: number of patients with an event [5, 15]: 1
Stranguria, grade 1: number of patients with an event [5, 15]: 1
Toothache, grade 1: number of patients with an event [5, 15]: 1
patients affected by DLTs ([5]; rucaparib 600 mg BID + bevacizumab 15 mg/kg d1 q21d): two out of three patients

Cn1ncnc1[C@H]1c2n[nH]c(=O)c3cc(F)cc(c23)N[C@@H]1c1ccc(F)cc1 [talazoparib]
potency for DNA trapping [6]: more potent DNA trapping abilities

bevacizumab
most frequent bevacizumab-related AE ([5]; combination with rucaparib): hypertension
